Compound activity (PubChem)
Lmaj promast – Leishmania major promastigote growth inhibition; Leishmania major promastigotes, resazurin fluorescence viability; inhibition, % at 10 µM; actives 9% (n = 200,000); AID 1063; in the data active = inhibition above about 50%;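 note: promastigotes grown with compound for 44 hours at 28 °C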
BaF3 tox – counter-screen for JAK2V617F inhibitors: parental Ba/F3 viability inhibitors; CellTiter-Glo ATP luminescence; inhibition, % at 5.6 µM; actives 1.1% (n = 220,000); AID 1486;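 active = inhibition above a per-campaign cutoff, the mean inhibition of all tested compounds plus 3 SD, cut at about 27% in these data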;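 note: 0% = DMSO wells and 100% = JAK Inhibitor I control wells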
bCat nuc transl – alters nuclear translocation of beta-catenin in HeLa cells | immunofluorescence imaging | nuclear translocation activity, % at 5 µM | actives 0.3% (n = 190,000) | AID 1665;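 active = nuclear translocation activity above 50% at 5 µM, with a well cell count of 50 or more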;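 note: per-cell ratio of nuclear to cytoplasmic median beta-catenin stain intensity; plate controls were DMSO negative control for no effect and GSK-3 inhibitor IX positive control for full effect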
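Test system: human HeLa cells, native beta-catenin. Compound dosing: 5 µM primary single dose, 0.1% DMSO, 0.02–20 µM confirmation series. Incubation: compound exposure 24 h at 37°C. Detection: beta-catenin immunostaining with DAPI counterstain, 20x imaging, 6 fields/well. Read-out basis: Nuclear/cytoplasmic beta-catenin signal ratio, % activation.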
Ba/F3 V617F tox – reduce viability of Ba/F3 cells dependent on JAK2V617F; Ba/F3 EpoR-JAK2V617F viability, ATP luminescence; inhibition, % at 5.6 µM; actives 1.1% (n = 220,000); AID 1446;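 active = inhibition above the campaign mean plus 3 SD over all tested compounds, cut at about 24% in these data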;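 note: cytokine-independent growth of Ba/F3 cells driven by EpoR plus mutant JAK2; 0% = DMSO-treated cells and 100% = JAK inhibitor I control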
MT stabilize HCS – stabilizes microtubules in HeLa cells | HeLa tubulin immunostaining HCS, 24 h; share of cells brighter than vehicle mean+2SD | % tubulin-high responders, % at 10 µM | actives 0.83% (n = 200,000) | AID 2205;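 active = plate Z-score above 3 for both tubulin-high and condensed-nucleus cell shares, with cell loss under 80%, at 10 µM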;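 note: anti alpha tubulin signal scored within the nucleus-defined area of each cell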
APP 5UTR inh – APP translation inhibition; SH-SY5Y APP 5'UTR-luciferase reporter, luminescence; inhibition, % at 2 µM; actives 0.82% (n = 190,000); AID 1285;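 active = inhibition above a set limit, derived from the sample mean plus 3 SD, cut at about 45% in these data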
* hit, by the source's call; / = not tested or not shown. Sampled rows, rich in hits. Any-hit rate of the full collection: about 9.6%.

SMILES	Lmaj promast	BaF3 tox	bCat nuc transl	Ba/F3 V617F tox	MT stabilize HCS	APP 5UTR inh
O=S(=O)(/N=C(/Nc1ccccn1)c1ccc(Cl)cc1)c1ccc(Cl)cc1	-3	3	1	2	4	-41
CSc1nc(N2CCOCC2)c2ccccc2n1	51*	-2	0	0	2	0
CCOC(=O)Cc1csc(NS(=O)(=O)c2ccc(Cl)cc2)n1	50*	10	-1	3	3	6
O=C(COc1ccccc1)NC1CCCCC1	-4	0	/	-4	2	-1
C[N+]1(CCCOC(=O)C2(c3ccccc3)CCCC2)CCOCC1	-5	58*	-3	6	3	-5
Cc1ccc(-c2cc(C(=O)NCc3ccccn3)c3ccccc3n2)cc1C	88*	-1	1	0	4	5
COc1ccc(S(=O)(=O)N2Cc3ccccc3CC2C(=O)Nc2nccs2)cc1 (configuration not stated)	99*	11	-3	1	3	-180
Cc1ccc(N=Nc2ccc(O)c3ncccc23)cc1C	100*	4	0	-1	11	27
COc1ccc(OCCCCOc2ccccc2Cl)cc1	-5	2	1	-2	3	8
CC1CCCC(NC(=O)CSc2ccc(F)cc2)C1C (configuration not stated)	-2	6	0	-2	2	-4
CC(C)C[C@H](NC(=O)Nc1ccc(Oc2ccccc2)cc1)C(=O)O	-5	2	-1	1	4	15
Cc1cc(C)c2nc(N3CCC(C(=O)NCCCN4CC(C)CC(C)C4)CC3)sc2c1 (configuration not stated)	99*	13	24	5	5	20
CN(/N=C/C=C/c1ccccc1)C1=NS(=O)(=O)c2ccccc21	-3	9	-2	6	2	-14
Cc1c(NC(=O)CN2C(=O)NC3(CCCCC3)C2=O)c(=O)n(-c2ccccc2)n1C	-1	5	0	-1	2	-15
Cc1cc(C)nc(Nc2ccc(N3CCOCC3)cc2)n1	-4	-3	-1	-3	9	-6
COc1ccc(C2=NOC(C(=O)NCc3ccc(F)cc3)C2)cc1 (configuration not stated)	-6	4	65*	-3	6	2
COCCN(C(=S)Nc1ccc(C)cc1C)C(C)c1cccs1 (configuration not stated)	41	-1	0	-4	2	-14
O=S(=O)(c1ccccc1)N1CCN(CC(O)COc2ccc3c(c2)CCC3)CC1 (configuration not stated)	12	6	/	1	3	-3
COCc1cc(C)nc(N/N=C/c2ccc(Cl)c(Cl)c2)c1C#N	85*	8	-4	3	2	18
COc1ccc(OC)c(Nc2ncnc3ccccc23)c1	40	7	-4	0	1	3
O=C(CCC1CCCC1)NC1CCCCC1	-2	2	/	2	1	2
O=C(Cn1c(=O)oc2cc(S(=O)(=O)N3CCCC3)ccc21)Nc1cccc(C(F)(F)F)c1	100*	5	3	0	3	-12
CCCCN1C(=O)/C(=C/C=C2/CC(C)(C)CN2C)SC1=S	59*	1	/	-2	2	-22
CC(=NCCc1c(C)[nH]c2ccc(OCc3ccccc3)cc12)C1=C(O)CC(c2ccccc2)CC1=O (configuration not stated)	24	3	-1	-3	2	-22
CC(C)N(Cc1ccccc1)CC(O)COc1ccc(S(=O)(=O)N2CCOCC2)cc1Cl (configuration not stated)	100*	4	-2	-3	7	-7
CCOc1ccc(NC(=S)N(CCOC)C(C)c2ccco2)cc1 (configuration not stated)	/	-4	1	3	/	/
CC(C)OCCCn1c(SCC(=O)N2CCc3ccccc32)nc2ccccc2c1=O	7	1	5	-5	3	-26
